# The list is not random: actives were taken first. Their share in the collection is about 2.7%.
# PRMT1 FP inh – PRMT1 methyltransferase inhibitors, primary screen, biochemical, fluorescence polarization. inhibition, % at 2.79 µM. AID 652257, 2013. 370,000 compounds, 1.3% hits. Protein arginine N-methyltransferase 1 (Homo sapiens), Q99873. recombinant PRMT1, activity-based probe fluorescence polarization;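 active means inhibition above about 21% made by adding two undisclosed values, limit read from the data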
# SIAE primary – human SIAE inhibitors, primary screen, biochemical, fluorescence polarization, FP-Rh probe, 1536-well HTS; Sialate O-acetylesterase (Homo sapiens), Q9HAT2; SIAE FP-Rh probe binding; inhibition, % at 9.66 µM; 370,000 compounds, 0.69% hits; AID 1053197, 2014;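 active means inhibition above a cutoff: mean of compounds within the control limits plus 3 SD of those, cut at about 17% in these data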
# PAD4 inh – human PAD4 inhibitors, primary screen, biochemical, fluorescence polarization, 1536-well format | recombinant PAD4, RCA probe fluorescence polarization | AID 485272, 2010 | 330,000 compounds, 0.41% hits | inhibition, % at 6.36 µM | Protein-arginine deiminase type-4 (Homo sapiens), Q9UM07;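 active means percent inhibition above a cutoff equal to the mean of all tested compounds plus 3 SD, cut at about 15% in these data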
# Target sequence (Q9UM07 whole entry, looked up): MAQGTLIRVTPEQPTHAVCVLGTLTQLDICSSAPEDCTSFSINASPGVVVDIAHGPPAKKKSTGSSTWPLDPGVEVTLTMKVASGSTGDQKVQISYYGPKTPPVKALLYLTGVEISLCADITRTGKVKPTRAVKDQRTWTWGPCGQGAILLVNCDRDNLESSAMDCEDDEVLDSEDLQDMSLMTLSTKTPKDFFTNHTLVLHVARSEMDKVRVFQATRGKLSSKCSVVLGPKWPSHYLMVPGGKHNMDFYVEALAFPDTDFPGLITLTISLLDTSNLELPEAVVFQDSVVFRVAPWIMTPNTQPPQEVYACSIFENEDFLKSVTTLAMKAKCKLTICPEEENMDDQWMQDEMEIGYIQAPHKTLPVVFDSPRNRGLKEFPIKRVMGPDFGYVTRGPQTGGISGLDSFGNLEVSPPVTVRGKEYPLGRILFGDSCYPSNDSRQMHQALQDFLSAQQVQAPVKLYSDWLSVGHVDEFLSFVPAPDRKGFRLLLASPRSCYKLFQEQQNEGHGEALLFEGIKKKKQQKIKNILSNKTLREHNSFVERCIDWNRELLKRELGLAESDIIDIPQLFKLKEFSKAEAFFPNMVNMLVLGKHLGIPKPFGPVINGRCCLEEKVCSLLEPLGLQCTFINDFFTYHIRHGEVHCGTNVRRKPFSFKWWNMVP
# RBBP9 inhibitor – human RBBP9 inhibitors, primary screen, biochemical, fluorescence polarization, FP-Rh probe, HTS; Serine hydrolase RBBP9 (Homo sapiens), O75884; recombinant RBBP9; inhibition, % at 7.94 µM; 220,000 compounds, 0.2% hits; AID 1515, 2009;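 active means inhibition above the campaign mean of all tested compounds plus 3 SD, cut at about 14% in these data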
#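 System: RBBP9 protein / Buffer or medium: Tris/NaCl buffer pH 8.0 with 0.1% Pluronic / Probe or stimulus: Serine-hydrolase probe FP-Rh, 375 nM pre-mixing / Dosing: 7.94 µM single dose, 0.794% DMSO / Times: enzyme-compound preincubation 30 min, then probe labeling 45 min, 25 °C / Technique: fluorescence polarization (mP), excitation 525 nm, emission 598 nm / Replication: singlicate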
# GSTO1 inh – inhibitors of recombinant GSTO1, primary screen, counter-screen for RBBP9 inhibitor project, biochemical, fluorescence polarization. Glutathione S-transferase omega-1 (Homo sapiens), P78417. activity-based probe fluorescence polarization. inhibition, % at 5.96 µM. 300,000 compounds, 1.1% hits;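 active means inhibition above the campaign mean inhibition plus 3 SD, cut at about 35% in these data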
# PRMT1 inh conf – PRMT1 methyltransferase inhibitors, confirmation, biochemical, fluorescence polarization, triplicate | shares compounds with PRMT1 FP inh | recombinant His-PRMT1, activity-based probe fluorescence polarization | inhibition, % at 2.79 µM | 3,300 compounds, 42% hits | AID 687036, 2013;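 active means mean inhibition across replicates above the hit cutoff derived for the earlier primary screen, cut at about 22% in these data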
# Hits are given with their value; i = inactive; nt = no result shown.
SMILES,PRMT1 FP inh,SIAE primary,PAD4 inh,RBBP9 inhibitor,GSTO1 inh,PRMT1 inh conf
COc1ccc(N2C(=O)c3cccc4c(N(C)CCO)ccc(c34)C2=O)cc1,29,i,nt,nt,nt,24
CCN(c1ccc(NS(=O)(=O)c2cc(Cl)ccc2Cl)cc1)C(C)C,32,i,i,i,i,i
OCCNCc1ccc(OCc2ccc(Cl)cc2Cl)cc1,i,i,i,i,i,nt
COc1ccc(C2CC(=O)N3CN(c4ccc(C)c(Cl)c4)CSC3=C2C#N)cc1 (stereo not drawn),44,i,i,i,i,59
Cc1cc(OC(=O)N2CCOCC2)cc(C)c1Cl,i,i,i,i,i,nt
CC(C)(C)c1ccc(C(=O)NC(=S)NCc2ccco2)cc1,i,i,i,nt,i,nt
COc1cccc(C2C(C#N)=C(N)Oc3cc(C)n(Cc4ccccn4)c(=O)c32)c1OC (stereo not drawn),i,i,i,i,i,nt
O=[N+]([O-])c1cnc(Sc2ccncn2)c([N+](=O)[O-])c1,71,i,nt,nt,nt,90
Cc1ccc(CSc2ccc(-c3ccco3)nn2)cc1,33,i,i,i,i,i
O=C(O)CN1C(=O)/C(=C\c2ccccc2OCc2ccc(F)cc2)SC1=S,24.9,i,i,nt,i,i
COc1cccc(-c2nc(NCc3ccccc3)c3ccccc3n2)c1O,i,i,i,nt,i,nt
CN1c2ccccc2C(=O)/C(=C\Nc2ccc(F)cc2)S1(=O)=O,i,i,i,i,i,nt
O=C(O)CCCCN1C(=O)C=CC1=O,77,i,nt,nt,nt,95
S=c1[nH]nc(-c2ccco2)n1/N=C/C(Cl)=C/c1ccccc1,25.6,i,i,i,i,i
O=C(NNC(=O)c1cccs1)c1ccncc1,i,i,i,i,i,nt
COc1ccccc1NC(=S)NCCc1c[nH]c2ccccc12,i,i,i,i,i,nt
O=C(O)c1ccc(NS(=O)(=O)c2ccc3c(c2)C2C=CCC2C(c2ccccc2F)N3)cc1 (stereo not drawn),47.3,i,nt,i,nt,i
Cc1[nH]n(-c2ccccc2)c(=O)c1C=NCCc1ccccc1,i,i,i,i,i,nt
NC(=O)NC(CCC(=O)O)C(=O)O (stereo not drawn),i,i,i,nt,i,nt
O=C1/C(=C\c2ccc(O)c(O)c2)SC(=S)N1Cc1ccccc1,i,i,nt,nt,nt,nt
Cc1ccc2nc(C)cc(SCC(=O)N/N=C/c3ccco3)c2c1,52.2,i,i,nt,i,i
O=C1CC(c2ccco2)CC(O)=C1C=Nc1cc(Cl)cc(Cl)c1 (stereo not drawn),27.8,i,i,i,i,i
COc1ccc(CNc2ccc(N3CCN(C(C)=O)CC3)cc2)cc1OC,i,i,nt,nt,nt,nt
O=C(CSc1ccc(-c2ccco2)nn1)NCc1ccc(Cl)cc1,44,i,i,i,i,i
N#C/C(=C\c1ccc(N2CCOCC2)o1)c1nc2ccccc2[nH]1,58,i,i,i,i,i
SMILES,PRMT1 FP inh,SIAE primary,PAD4 inh,RBBP9 inhibitor,GSTO1 inh,PRMT1 inh conf
Cc1ccc(NC(=O)CC2SC3=NCCCN3C2=O)c(C)c1 (stereo not drawn),44.5,i,i,i,i,39.7
Cc1ccc(NC(=O)CSc2nnc(-c3cc(C)[nH]n3)n2N)cc1,i,i,i,nt,i,nt
Cc1noc(/C=C/c2ccco2)c1S(=O)(=O)N1CCC(C(=O)NCc2ccco2)CC1,32,i,i,i,i,i
Cc1ccc(S(=O)(=O)SC/C=C/CSS(=O)(=O)c2ccc(C)cc2)cc1,87.4,i,nt,nt,nt,90.6
COCCNC(=O)c1cccc2c(-c3cnn(C)c3)coc12,i,i,nt,nt,nt,nt
Cn1c(SCC(N)=O)nnc1C1CCN(C(=O)NCc2ccccc2)CC1,i,i,i,i,i,nt
Cc1ccccc1Nc1n[nH]c(=S)s1,36,i,nt,nt,nt,i
O=C(Nc1cccc(F)c1)/C(=C/c1ccco1)NC(=O)c1ccco1,30,i,i,nt,i,i
Cc1cc(C)n2c(=S)[nH]nc2n1,56,i,i,i,i,91
S=C(NCCCN1CCOCC1)NC1CCCC1,i,i,i,i,i,nt
CCSc1nc(-c2ccco2)ccc1C#N,31,i,i,i,i,i
Cc1cc(/C=C2\Cc3ccccc3C2=O)c(C)n1-c1ccccc1,i,i,i,i,i,nt
CCCCn1c(N)c(N(CCOC)C(=O)CSc2nnc(-c3ccncc3)n2CCC)c(=O)[nH]c1=O,i,i,i,nt,i,nt
CCOc1ccc(/C=C/C(=O)c2cc(Br)ccc(=O)c2O)cc1,i,i,i,i,i,nt
O=C(NCC(F)(F)F)c1ccc(S(=O)(=O)N2CCN(C(=O)C3CCCO3)CC2)cc1 (stereo not drawn),70,i,i,nt,nt,i
COc1ccc(N2C(=O)CC(SCC(=O)O)C2=O)cc1 (stereo not drawn),25,i,i,i,i,i
COc1ccc(-c2nc3c(s2)CN(S(C)(=O)=O)CC3)cc1OC,35,i,nt,nt,nt,i
CN(CCCN1CCOCC1)C(=O)c1cc(COc2ccc(F)cc2F)on1,29.1,i,i,nt,i,i
Cc1[nH]c2ccccc2c1C(=O)COC(=O)Cn1c(C)nc2ccccc21,i,i,i,i,i,nt
Cc1cc(C)c(NC(=O)/C=C\C(=O)O)c(Cl)c1,28,i,i,i,i,i
Cc1cc(C(=O)CSc2nnnn2-c2ccccc2)c(C)n1CC1CCCO1 (stereo not drawn),i,i,i,i,i,nt
O=S(NC1CCCCC1)C12CC3CC(CC(C3)C1)C2 (stereo not drawn),99.5,i,i,i,i,i
COc1ccc(S[C@]2(C(=O)N(C)C)CC(=O)N(S(=O)(=O)c3ccc(F)cc3)[C@@H]2c2ccc(OC)cc2)cc1,26.4,i,nt,nt,nt,27.5
CC1=C(O)C(=O)C(C2=C(O)C(=O)C(C)=C(O)C2=O)=C(O)C1=O,29,i,nt,nt,nt,34
CCOc1cc(/C=C2\C(=O)N(Cc3ccc(C)cc3)C(C)=C2C(=O)OC)ccc1O,41,i,i,i,i,i
NC(=O)c1ncn([C@@H]2O[C@H](CNCc3cccc4c3sc3ccccc34)[C@@H](O)[C@H]2O)n1,i,i,nt,nt,nt,nt
Cc1ccc(CN(C)C(=O)c2cc(COc3cccc(C(F)(F)F)c3)on2)o1,36.5,i,i,nt,i,34.1
COc1ccc(S[C@]2(C(=O)N(C)C)CC(=O)N(C(=O)c3ccccc3)[C@@H]2c2ccc(OC)cc2)cc1,84.2,i,nt,nt,nt,72.1
N#Cc1cc(S(=O)(=O)N2CCOCC2)ccc1N1CCOCC1,i,i,i,nt,i,nt
O=C(NCC1CCCO1)c1ccccc1NC(=O)c1cccc2ccccc12 (stereo not drawn),i,i,i,i,i,nt
